Data: ChEMBL document CHEMBL1149585, “Toward the development of chemoprevention agents. Part 1: Design, synthesis, and anti-inflammatory activities of a new class of 2,5-disubstituted-dioxacycloalkanes” (Bioorg Med Chem, 2007)

Tests used:
[1] = system: Mus musculus; test: Toxicity in mouse assessed as tail bleeding time at 200 mg/kg, po after 30 mins; format: organism-based; parameters: dose 200 mg/kg, route oral; conditions: in vivo, 0.5 h
Outline: (§1)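 Male mice (18–22 g) were dosed orally, and bleeding time was recorded before dosing and at each post-dose time. Each mouse was held in a tube with its tail protruding, and a 2 mm tail cut was made. Blood was wiped away with tissue every 30 s until bleeding ceased, and the time was recorded. The comparison group received NS.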

[2] = system: Mus musculus; test: Inhibition of xylene-induced ear edema in Kunming mouse at 20 mg/kg, po after 2 hrs relative to control; format: functional
Outline: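 Male Kunming mice (groups of 12; n = 11 per table footnote) were dosed orally as a suspension in 0.5% CMC, with CMC vehicle and positive control groups. After 30 min, 0.03 ml xylene went on both surfaces of the right ear, with the left ear as control. Mice were killed 2 h later. 7 mm ear punches were weighed, and edema was taken as right minus left weight. Groups were compared by one-way ANOVA, p < 0.05.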

[3] = system: Mus musculus; test: Toxicity in mouse assessed as tail bleeding time at 200 mg/kg, po after 90 mins; format: organism-based; parameters: dose 200 mg/kg, route oral; conditions: in vivo, 1.5 h; outline: as §1
[4] = system: Mus musculus; test: Toxicity in mouse assessed as tail bleeding time at 200 mg/kg, po after 60 mins; format: organism-based; parameters: dose 200 mg/kg, route oral; conditions: in vivo, 1 h; outline: as §1
[5] = system: Mus musculus; test: Toxicity in mouse assessed as tail bleeding time at 200 mg/kg, po after 45 mins; format: organism-based; parameters: dose 200 mg/kg, route oral; conditions: in vivo, 0.75 h; outline: as §1

SMILES | Activity [1] | inhibition in vivo at 20 mg/kg [2] | Activity [3] | Activity [4] | Activity [5]
C[C@@H]1O[C@@H](c2ccc(Cl)cc2)OC[C@H]1NC(=O)c1ccccc1 | 118.3 s | 56.4% | 118.7 s | 118.5 s | 118.9 s
C[C@@H]1O[C@@H](c2cccc([N+](=O)[O-])c2)OC[C@H]1NC(=O)c1ccccc1 | 118.9 s | 42% | 118.3 s | 117.4 s | 119.2 s
Cc1ccc([C@@H]2OC[C@@H](NC(=O)Cc3ccccc3)[C@@H](C)O2)cc1 | 117.9 s | 42.3% | 118.5 s | 119 s | 118.6 s
C[C@@H]1O[C@@H](c2ccc([N+](=O)[O-])cc2)OC[C@H]1NC(=O)c1ccccc1 | 118.4 s | 57.4% | 118.9 s | 117.2 s | 119.2 s
O=C(N[C@H]1CCO[C@@H](c2cccc([N+](=O)[O-])c2)OC1)c1ccccc1 | – | 21.8% | – | – | –
O=C(Cc1ccccc1)N[C@H]1CCCO[C@@H](c2ccc([N+](=O)[O-])cc2)OC1 | – | 20.8% | – | – | –
O=C(Cc1ccccc1)N[C@H]1CO[C@H](c2ccc(Cl)cc2)OC1 | 117.9 s | 42% | 118.4 s | 119.5 s | 119.2 s
O=C(N[C@H]1CCO[C@H](c2ccc([N+](=O)[O-])cc2)OC1)c1ccccc1 | – | 19.2% | – | – | –
C[C@@H]1O[C@H](/C=C/c2ccccc2)OC[C@H]1NC(=O)Cc1ccccc1 | – | 33.3% | – | – | –
O=C(Cc1ccccc1)N[C@H]1CO[C@@H](c2cccc([N+](=O)[O-])c2)OC1 | 117.7 s | 41.3% | 118.6 s | 119.2 s | 118.5 s
O=C(N[C@H]1CCO[C@@H](c2ccc(Cl)cc2)OC1)c1ccccc1 | – | 28.2% | – | – | –
C[C@@H]1O[C@@H](/C=C/c2ccccc2)OC[C@H]1NC(=O)Cc1ccccc1 | – | 32.1% | – | – | –
O=C(Cc1ccccc1)N[C@H]1CCO[C@@H](c2ccc(Cl)cc2)OC1 | – | 24.4% | – | – | –
C[C@@H]1O[C@H](c2ccc([N+](=O)[O-])cc2)OC[C@H]1NC(=O)Cc1ccccc1 | 117.8 s | 55.1% | 117.2 s | 117.9 s | 118.5 s
O=C(Cc1ccccc1)N[C@H]1CO[C@H](c2ccc([N+](=O)[O-])cc2)OC1 | 120.7 s | 44.6% | 117.7 s | 117.6 s | 120.2 s
O=C(N[C@H]1CO[C@H](c2ccc(Cl)cc2)OC1)c1ccccc1 | 119 s | 47.4% | 119.6 s | 118.7 s | 118.9 s
O=C(Cc1ccccc1)N[C@H]1CCCO[C@@H](c2ccc(Cl)cc2)OC1 | – | 23.7% | – | – | –
O=C(Cc1ccccc1)N[C@H]1CO[C@H](c2cccc([N+](=O)[O-])c2)OC1 | 117.7 s | 42.6% | 118.6 s | 119.2 s | 118.5 s
Cc1ccc([C@H]2OC[C@@H](NC(=O)c3ccccc3)[C@H](C)O2)cc1 | 120.9 s | 46.1% | 118.7 s | 119.8 s | 121 s
C[C@@H]1O[C@@H](c2cccc([N+](=O)[O-])c2)OC[C@H]1NC(=O)Cc1ccccc1 | 120.1 s | 47.1% | 118.6 s | 118.5 s | 118.7 s
Cc1ccc([C@H]2OC[C@@H](NC(=O)Cc3ccccc3)CO2)cc1 | 117.2 s | 36.5% | 119.2 s | 118.4 s | 118.6 s
C[C@@H]1O[C@H](c2cccc([N+](=O)[O-])c2)OC[C@H]1NC(=O)c1ccccc1 | 118.9 s | – | 118.2 s | 119.5 s | 118.2 s
O=C(Cc1ccccc1)N[C@H]1CCO[C@H](c2ccc(Cl)cc2)OC1 | – | 23.7% | – | – | –
C[C@@H]1O[C@@H](c2ccccc2)OC[C@H]1NC(=O)Cc1ccccc1 | 118.5 s | 40% | 117.9 s | 118.6 s | 119 s
C[C@@H]1O[C@H](c2cccc([N+](=O)[O-])c2)OC[C@H]1NC(=O)Cc1ccccc1 | 120.1 s | 46.5% | 118.6 s | 118.5 s | 118.7 s

SMILES | Activity [1] | inhibition in vivo at 20 mg/kg [2] | Activity [3] | Activity [4] | Activity [5]
O=C(N[C@H]1CCO[C@@H](c2ccc([N+](=O)[O-])cc2)OC1)c1ccccc1 | – | 20.2% | – | – | –
O=C(Cc1ccccc1)N[C@H]1CCO[C@@H](c2cccc([N+](=O)[O-])c2)OC1 | – | 21.2% | – | – | –
C[C@@H]1O[C@H](c2ccccc2)OC[C@H]1NC(=O)c1ccccc1 | 118.7 s | 43.9% | 118.9 s | 118.6 s | 118.9 s
O=C(Cc1ccccc1)N[C@H]1CO[C@@H](c2ccc([N+](=O)[O-])cc2)OC1 | 120.7 s | 43.3% | 117.7 s | 117.6 s | 120.2 s
O=C(Cc1ccccc1)N[C@H]1CCO[C@H](c2cccc([N+](=O)[O-])c2)OC1 | – | 20.1% | – | – | –
Cc1ccc([C@H]2OC[C@H](NC(=O)Cc3ccccc3)CO2)cc1 | 117.2 s | 35.6% | 119.2 s | 118.4 s | 118.6 s
O=C(Cc1ccccc1)N[C@H]1CCCO[C@H](c2ccc(Cl)cc2)OC1 | – | 23.1% | – | – | –
O=C(N[C@H]1CO[C@@H](c2cccc([N+](=O)[O-])c2)OC1)c1ccccc1 | 119.3 s | 42.9% | 120.2 s | 119.1 s | 118.2 s
O=C(Cc1ccccc1)N[C@H]1CO[C@H](c2ccccc2)OC1 | 118.5 s | 37.8% | 118.9 s | 117.8 s | 119.3 s
O=C(N[C@H]1CO[C@@H](c2ccc(Cl)cc2)OC1)c1ccccc1 | 118 s | 28.5% | 119.4 s | 120.9 s | 118.9 s
O=C(Cc1ccccc1)N[C@H]1CO[C@@H](/C=C/c2ccccc2)OC1 | – | 27.2% | – | – | –
O=C(Cc1ccccc1)N[C@H]1CCCO[C@@H](c2cccc([N+](=O)[O-])c2)OC1 | – | 19.9% | – | – | –
O=C(Cc1ccccc1)N[C@H]1CO[C@@H](c2ccc(Cl)cc2)OC1 | 117.9 s | 43.6% | 118.4 s | 119.5 s | 119.2 s
O=C(Cc1ccccc1)N[C@H]1CO[C@H](/C=C/c2ccccc2)OC1 | – | 29.5% | – | – | –
C[C@@H]1O[C@@H](c2ccccc2)OC[C@H]1NC(=O)c1ccccc1 | – | 43.9% | – | – | –
O=C(Cc1ccccc1)N[C@H]1CCO[C@@H](c2ccc([N+](=O)[O-])cc2)OC1 | – | 19.6% | – | – | –
O=C(N[C@H]1CCO[C@H](c2cccc([N+](=O)[O-])c2)OC1)c1ccccc1 | – | 20.8% | – | – | –
Cc1ccc([C@H]2OC[C@@H](NC(=O)Cc3ccccc3)[C@H](C)O2)cc1 | 117.9 s | 41% | 118.5 s | 119 s | 118.6 s
C[C@@H]1O[C@H](c2ccc(Cl)cc2)OC[C@H]1NC(=O)Cc1ccccc1 | 118.4 s | 46.1% | 119 s | 118.6 s | 119.6 s
C[C@@H]1O[C@H](c2ccc(Cl)cc2)OC[C@H]1NC(=O)c1ccccc1 | 119.6 s | 47.1% | 118.6 s | 118.7 s | 118.6 s
C[C@@H]1O[C@@H](c2ccc([N+](=O)[O-])cc2)OC[C@H]1NC(=O)Cc1ccccc1 | 117.8 s | 55.8% | 117.2 s | 117.9 s | 118.5 s
O=C(Cc1ccccc1)N[C@H]1CCO[C@H](c2ccc([N+](=O)[O-])cc2)OC1 | – | 18.9% | – | – | –
O=C(N[C@H]1CCO[C@H](c2ccc(Cl)cc2)OC1)c1ccccc1 | – | 29.5% | – | – | –
O=C(Cc1ccccc1)N[C@H]1CCCO[C@H](c2cccc([N+](=O)[O-])c2)OC1 | – | 19.2% | – | – | –
O=C(Cc1ccccc1)N[C@H]1CCCO[C@H](c2ccc([N+](=O)[O-])cc2)OC1 | – | 19.9% | – | – | –
